Measurements from ChEMBL document CHEMBL2346559, “Optimization of benzoxazole-based inhibitors of Cryptosporidium parvum inosine 5'-monophosphate dehydrogenase” (J Med Chem, 2013).

How the values were obtained:
[1] = target: Inosine-5'-monophosphate dehydrogenase 2 (Homo sapiens, UniProt P12268); assay: Inhibition of human IMPDH2
[2] = target: T1, Inosine-5'-monophosphate dehydrogenase (Cryptosporidium parvum, UniProt Q8T6T2); assay: Inhibition of Cryptosporidium parvum N-terminal His6-tagged IMPDH-mediated NADH production expressed in Escherichia coli BL21(DE3) preincubated for 5 mins prior to substrate addition by fluorescence assay in presence of BSA
T1 sequence (Q8T6T2 whole entry): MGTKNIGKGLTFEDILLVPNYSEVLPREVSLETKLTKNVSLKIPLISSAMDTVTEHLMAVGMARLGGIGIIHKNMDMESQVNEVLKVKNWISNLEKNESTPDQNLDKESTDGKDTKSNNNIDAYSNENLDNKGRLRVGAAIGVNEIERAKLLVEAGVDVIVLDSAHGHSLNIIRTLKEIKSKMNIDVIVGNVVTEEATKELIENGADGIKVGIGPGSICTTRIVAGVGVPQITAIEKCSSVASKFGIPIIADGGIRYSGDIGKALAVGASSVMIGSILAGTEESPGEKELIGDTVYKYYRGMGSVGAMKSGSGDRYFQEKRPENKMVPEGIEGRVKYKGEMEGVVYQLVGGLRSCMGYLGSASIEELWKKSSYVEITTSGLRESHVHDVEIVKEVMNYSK
Method in brief: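 Same CpIMPDH fluorescence assay (10 nM enzyme, 300 μM NAD, 150 μM IMP, pH 8.0 Tris buffer, 25 °C, 5 min inhibitor preincubation), run with 0.05% fatty-acid-free BSA added to gauge nonspecific protein binding. Quadruplicate points; IC50 averaged over three determinations.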

[3] = target: T1, Inosine-5'-monophosphate dehydrogenase; assay: Inhibition of Cryptosporidium parvum N-terminal His6-tagged IMPDH-mediated NADH production expressed in Escherichia coli BL21(DE3) preincubated for 5 mins prior to substrate addition by fluorescence assay
Toxoplasma gondii [4] = assay: Antiparasitic activity against transgenic Toxoplasma gondii expressing Cryptosporidium parvum IMPDH; type: functional, organism-based
Method in brief: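 Engineered T. gondii strain that depends on CpIMPDH for guanine nucleotide synthesis, run alongside the wild-type RH strain, whose native eukaryotic IMPDH also gauges host-cell cytotoxicity. Antiparasitic EC50 is the average of three independent determinations unless otherwise stated, with some values from two determinations.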

Toxoplasma gondii [5] = assay: Selectivity ratio of EC50 for wild-type Toxoplasma gondii to EC50 for Toxoplasma gondii expressing Cryptosporidium parvum IMPDH; type: functional
Toxoplasma gondii [6] = assay: Antiparasitic activity against wild-type Toxoplasma gondii expressing eukaryotic IMPDH; type: functional, organism-based
[7] = Cytotoxicity against African green monkey COS cells after 3 days by Alamar blue assay; type: cell-based; conditions: chlorocebus aethiops, read-out: LD50
Method in brief: (§1)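 Tested in parallel against HeLa, HEK293, COS and CHO cells. Viability was read as metabolic activity by alamarBlue and expressed as LD50.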

[8] = Cytotoxicity against CHO cells after 3 days by Alamar blue assay; type: cell-based, Cricetulus griseus; conditions: chinese hamster, read-out: LD50; method in brief: as §1
[9] = Cytotoxicity against human HEK293 cells after 3 days by Alamar blue assay; type: cell-based; conditions: read-out: LD50; method in brief: as §1
[10] = Cytotoxicity against human HeLa cells after 3 days by Alamar blue assay; type: cell-based; conditions: read-out: LD50; method in brief: as §1
Liver [11] = assay: Half life in mouse liver microsomes by LC/MS/MS analysis; type: ADME, Microsome
Method in brief: (§2)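 Incubation with mouse liver microsomes at 37 °C, with and without NADPH. Percent of compound remaining measured at several time points; half-life from a fit to first-order decay.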

Liver [12] = assay: Half life in mouse liver microsomes by LC/MS/MS analysis in presence of NADPH; type: ADME, Microsome; method in brief: as §2

Compound	IC50 [1] [µM]	IC50 [2] [nM]	IC50 [3] [nM]	EC50 (Toxoplasma gondii [4]) [nM]	Ratio EC50 (Toxoplasma gondii [5])	EC50 (Toxoplasma gondii [6]) [µM]	CC50 at 72 h [7] [µM]	CC50 at 72 h [8] [µM]	CC50 at 72 h [9] [µM]	CC50 at 72 h [10] [µM]	t1/2 (Liver [11]) [min]	t1/2 (Liver [12]) [min]
CC(C)C(Oc1cccc2ccccc12)C(=O)Nc1ccc2oc(-c3ccncc3)nc2c1 (stereo not given)	> 5	57	24	–	–	–	–	–	–	–	–	–
CC(Oc1ccc(Cl)c2ccccc12)C(=O)Nc1ccc2oc(-c3ccncc3)nc2c1 (stereo not given)	> 5	53	27	–	–	–	–	–	–	–	–	–
CC(Nc1cccc(Cl)c1Cl)C(=O)Nc1ccc2oc(-c3ccncc3)nc2c1 (racemic)	> 5	–	2	20	–	–	–	–	–	–	–	–
CC(Oc1ccc(Cl)c2ccccc12)C(=O)Nc1ccc2oc(-c3cncs3)nc2c1 (stereo not given)	> 5	70	28	2000	3	5	–	–	–	–	–	–
CC(Oc1ccc(Cl)cc1Cl)C(=O)Nc1ccc2oc(-c3cccnc3)nc2c1 (stereo not given)	> 5	600	150	–	–	–	–	–	–	–	–	–
CC(C)(Oc1ccc(Cl)cc1)C(=O)Nc1ccc2oc(-c3ccncc3)nc2c1	> 5	–	> 5000	–	–	–	–	–	–	–	–	–
CC(Oc1ccccc1)C(=O)Nc1ccc2oc(-c3ccncc3)nc2c1 (stereo not given)	> 5	50	40	4000	2	7	–	–	–	–	–	–
CC(Oc1ccccc1)C(=O)Nc1ccc2nc(-c3ccncc3)[nH]c2c1 (stereo not given)	> 5	–	> 5000	9000	1	9	–	–	–	–	–	–
CC(Oc1c(Cl)cccc1Cl)C(=O)Nc1ccc2oc(-c3ccncc3)nc2c1 (stereo not given)	> 5	–	> 5000	–	–	–	–	–	–	–	–	–
C[C@H](Oc1cccc(Cl)c1Cl)C(=O)Nc1cccc(NC(=O)c2ccncc2)c1	> 5	–	> 5000	–	–	–	–	–	–	–	–	–
C[C@H](Oc1cccc2ccccc12)C(=O)Nc1ccc2oc(-c3ccc[nH]3)nc2c1	> 5	50	26	1000	1.7	1.7	–	–	–	–	–	–
CC(Oc1ccc(Cl)cc1Cl)C(=O)Nc1ccc2oc(-c3ccccn3)nc2c1 (stereo not given)	> 5	800	210	–	–	–	–	–	–	–	–	–
C[C@H](Oc1cccc2ccccc12)C(=O)N(C)c1ccc2oc(-c3cncs3)nc2c1	> 5	–	> 5000	–	–	–	–	–	–	–	–	–
COc1ccc(OC(C)C(=O)Nc2ccc3oc(-c4ccncc4)nc3c2)cc1 (stereo not given)	> 5	34	28	500	>50	> 25	> 50	> 50	> 50	> 50	–	–
CC(Oc1ccc(Cl)cc1)C(=O)Nc1ccc2oc(-c3ccncc3)nc2c1 (stereo not given)	> 5	118	105	–	–	–	–	–	–	–	–	–
C[C@H](Oc1cccc(Cl)c1Cl)C(=O)Nc1ccc2oc(-c3nccs3)nc2c1	> 5	30	17	300	7	2.2	–	–	–	–	–	–
CC(Oc1cccc(Cl)c1Cl)C(=O)Nc1ccc2oc(-c3ccncc3)nc2c1 (stereo not given)	> 5	11	3	220	40	8	> 50	> 50	> 50	> 50	–	–
CC(C(=O)Nc1ccc2oc(-c3ccncc3)nc2c1)c1ccccc1 (stereo not given)	> 5	130	120	2500	–	5	–	–	–	–	–	–
COc1cccc(O[C@@H](C)C(=O)Nc2ccc3oc(-c4ccncc4)nc3c2)c1OC	> 5	60	50	700	30	21	–	–	–	–	–	–
C[C@@H](C(=O)Nc1ccc2oc(-c3ccncc3)nc2c1)c1cccc(Cl)c1Cl	> 5	–	60	–	–	–	–	–	–	–	130	25
